Shown are actives, neighbours in structure and some others; about 2.9% of the full set was active somewhere.
CaV13 ICDI inh = Primary screen for inhibitors of IQ motif and Ca2+-dependent inactivation inhibitor domain binding in CACNA1D, Förster resonance energy transfer in living cells, … | HEK cells, CFP/YFP FRET ICDI-IQ, plate reader, 10 min; percent FRET-ratio fall versus neutral wells | inhibition, % at 12.3 µM | hit rate 0.098% among 340,000;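 active = mean replicate inhibition of at least 30% and at least 1% of replicates passing that level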
FAS TE block = FAS thioesterase domain inhibitors, primary screen, biochemical, fluorescence intensity, uHTS. Fatty acid synthase (Homo sapiens), P49327. recombinant FAS-TE, OMFH fluorogenic substrate, fluorescence endpoint. hit rate 0.67% among 360,000. inhibition, % at 15 µM;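 active = compounds whose normalised, plate-corrected inhibition of enzyme fluorescence in the single-dose primary screen is 50% or more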
Arrestin-AP2 inh = inhibitors of beta-arrestin/AP2 binding, primary screen, biochemical, GPCR trafficking, flow cytometry | beta-arrestin 1 C-terminal peptide binding to AP2 beta2-adaptin appendage (human) | FITC-arrestin peptide / GST-AP2 beads; AP2 beta2 appendage carries R879A mutation | inhibition, % at 10 µM | hit rate 0.31% among 340,000 | AID 504490, 2011;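 active = inhibition above a set limit, near 3 SD of compounds lacking own fluorescence, cut at about 54% in these data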
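Test system: GST-tagged AP2 beta2-adaptin appendage (R879A) on 4 µm glutathione beads; also added: fluorescein-tagged arrestin peptide at 50 nM final; timing: 12 min plus 1 h, RT; signal: flow cytometry, FL1 (488/535 nm); read-out: percent drop in bead-associated FITC signal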
ADAM17 inh = ADAM17 inhibitors, primary screen, biochemical, QFRET; recombinant ADAM17, EDANS/DABCYL FRET peptide cleavage; Disintegrin and metalloproteinase domain-containing protein 17 (Homo sapiens), P78536; hit rate 0.83% among 370,000; AID 720648, 2013; inhibition, % at 6.95 µM;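 active = inhibition above the mean of compounds lying between control limits plus 3 SD, set per campaign, cut at about 8.5% in these data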
NRP1-CendR mod = modulators of CendR peptide binding to NRP-1, primary screen, biochemical, fluorescence polarization, uHTS. FAM-RPARPAR peptide binding to NRP-1. Neuropilin-1 (Homo sapiens), O14786. hit rate 0.85% among 360,000. inhibition, % at 25 µM;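 active = inhibition or corrected inhibition above about 18%, plus a signal ratio from 0.5 to 1.5, limit read from the data, passing the limit was not always enough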
ADAM10 inh = human ADAM10 inhibitors, primary screen, biochemical, QFRET, HTS. hit rate 0.62% among 370,000. AID 720582, 2013. Disintegrin and metalloproteinase domain-containing protein 10 (Homo sapiens), O14672. inhibition, % at 7 µM. recombinant ADAM10, EDANS/DABCYL FRET peptide cleavage, 3 h;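 active = inhibition above a per-campaign cutoff equal to the mean of compounds falling between control-based bounds plus 3 SD, cut at about 20% in these data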
Target sequence (O14672 214-748 limits assumed): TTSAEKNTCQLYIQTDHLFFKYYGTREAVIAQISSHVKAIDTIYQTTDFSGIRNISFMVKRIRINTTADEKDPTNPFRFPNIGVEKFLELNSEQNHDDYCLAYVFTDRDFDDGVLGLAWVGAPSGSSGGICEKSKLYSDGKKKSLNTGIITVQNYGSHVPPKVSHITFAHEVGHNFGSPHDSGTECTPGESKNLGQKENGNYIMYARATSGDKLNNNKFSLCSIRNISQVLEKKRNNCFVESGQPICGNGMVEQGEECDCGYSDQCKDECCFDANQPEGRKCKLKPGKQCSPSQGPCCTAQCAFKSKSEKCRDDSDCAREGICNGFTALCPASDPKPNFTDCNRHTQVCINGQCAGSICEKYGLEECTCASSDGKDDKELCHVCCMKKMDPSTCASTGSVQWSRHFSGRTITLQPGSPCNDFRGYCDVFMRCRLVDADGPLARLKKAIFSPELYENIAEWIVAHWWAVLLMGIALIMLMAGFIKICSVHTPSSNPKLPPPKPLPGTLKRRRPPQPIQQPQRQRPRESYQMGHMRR
Numbers stand for hits; . = inactive; / = no result given; + = active, no number.

SMILES	CaV13 ICDI inh	FAS TE block	Arrestin-AP2 inh	ADAM17 inh	NRP1-CendR mod	ADAM10 inh
COC(=O)[C@@]1(Cc2ccc(OC)cc2)[C@H]2c3cc(C(=O)N4CCCC4)n(CCN4CCOCC4)c3C[C@H]2CN1C(=O)c1ccccc1	.	.	/	.	22.9	.
Cc1cccc(/C=N/c2sc3c(c2C(=O)OC(C)(C)C)CCN(C)C3)c1O	.	.	.	.	30.7	.
CC1=C(C#N)C(=O)NC1(C)O (stereo not given)	.	.	/	.	.	.
COc1ccc(-c2cccc3c2C2CC3CCN2C(=O)OCc2ccccc2)cc1 (stereo not given)	.	.	.	.	.	.
C/C(=C\c1ccccc1F)C1Nc2cccc3cccc(c23)N1	.	.	.	.	.	.
CN(Cc1ccc2c(c1)CCCN2C)C(=O)[C@H]1O[C@@H](n2ccc(=O)[nH]c2=O)[C@H](O)[C@@H]1O	.	.	/	.	27	.
O=C(NCC#CCOCc1ccccc1)c1ccccc1	37	.	.	.	.	.
COc1ccc2c(c1)NC(=O)[C@@]2(CCN1C(=O)c2ccccc2C1=O)c1[nH]c2ccccc2c1CCN1C(=O)c2ccccc2C1=O	/	/	/	.	/	.
Cc1cc(OC(C)CCN2CCC(C(O)(c3ccccc3)c3ccccc3)CC2)ccc1Br (stereo not given)	/	/	/	.	/	.
CCCCCCCCN1CN2Cc3cc(OC)ccc3C2CS1(=O)=O (stereo not given)	/	/	/	.	/	.
NC(=O)c1c(NC(=O)Cc2ccccc2)sc2c1CCN(Cc1ccccc1)C2	40	.	.	.	.	.
NC(=O)c1c(NC(=O)C(=O)N2CCOCC2)sc2c1CCCC2	.	.	.	.	32	.
COc1cc2c(cc1NC(=O)CN1C(=O)NC3(CCc4ccccc43)C1=O)oc1ccccc12 (stereo not given)	.	55	.	.	.	.
CCN(CC)c1ccc(C=Nn2c(-c3ccc(F)cc3)n[nH]c2=S)c(O)c1	/	/	/	.	/	.
COC(=O)N/N=C/c1ccc(-c2ccc(Cl)cc2Cl)o1	.	.	.	.	.	.
CCOC(=O)C1=C(COC(=O)c2cccs2)NC(=O)NC1C (stereo not given)	.	.	.	.	.	.
COc1ccc(NC(=O)/C=C/c2ccco2)cn1	.	.	.	.	.	.
Cc1c(NC(=O)Cn2nc(C(F)(F)F)c3c2CCCC3)c(=O)n(-c2ccccc2)n1C	.	.	.	.	23	.
CCOc1nc(-c2ccccc2)c2cc(C)ccc2n1	.	.	.	.	20	.
CC(C(=O)NN=C(c1ccccc1)c1ccccc1)N1CCOCC1 (stereo not given)	/	.	.	.	26	.
COc1ccc(NC(=O)c2ccco2)cn1	.	.	.	.	26	.
Cc1ccccc1S(=O)(=O)Cc1ccc(C(=O)NCc2ccccc2)o1	.	.	.	.	.	.
CC(Sc1nnc(-c2cccnc2)o1)C(=O)NC1CCCC1 (stereo not given)	.	.	.	.	22	.
O=c1c2cn[nH]c2nc(SCc2cc(=O)n3cc(Br)ccc3n2)n1-c1ccc(Br)cc1	.	.	.	.	32.3	.
FC(F)(F)C1=Nc2cccc3cccc(c23)N1	.	.	.	.	38	.
SMILES	CaV13 ICDI inh	FAS TE block	Arrestin-AP2 inh	ADAM17 inh	NRP1-CendR mod	ADAM10 inh
O=C(O)/C(=C\c1ccccc1)c1ccc2ccccc2c1	.	.	.	.	20.7	.
CC1(C)c2ccccc2C(=O)c2ccccc21	.	.	.	.	34	.
CCCCn1nc2cc(C(=O)NCc3ccc(OC(F)(F)F)cc3)ccc2c1OC	.	.	.	.	27	.
CCOC(=O)CNc1ccc2c(c1)OCO2	.	.	.	.	34	.
NC(=O)c1ccccc1NC(=O)C(c1ccccc1)c1ccccc1	.	.	.	.	40.2	.
Cc1nn(-c2ccc(Cl)c(Cl)c2)c(=O)c2ccccc12	/	.	.	.	38	.
COc1ccc2cc3[n+](cc2c1O)CCc1cc2c(cc1-3)OCO2	.	.	/	.	30.7	.
COc1ccc(CCNC(=O)c2ccc(Br)o2)cc1Br	.	.	/	.	.	.
COCc1[nH]nc2c1C(c1cccc(C(F)(F)F)c1)NC2=O (stereo not given)	.	/	/	.	/	.
COC(=O)CCC/C=C1/SCC(NC(=O)c2ccccc2)C1=O (stereo not given)	/	.	.	12.0	.	.
CC1(C)C(=Cc2ccccc2)C(=O)c2ccccc21	.	.	/	.	.	.
COc1ccc(N2C(=O)CC(N3CCN(c4ccc(Cl)cc4)CC3)C2=O)cc1 (stereo not given)	.	.	.	.	.	.
C[C@H](O)[C@@H]1CN2CCc3c([nH]c4cccc(-c5ccc6c(c5)OCO6)c34)[C@@H]2C[C@@H]1N(C)C(=O)c1ccco1	/	/	/	.	/	.
Cc1ccsc1-c1cc2nc(NCCCN(C)C)n(C)c(=O)c2s1	.	.	/	.	.	.
C/C(=C\c1ccc2c(c1)OCO2)C1Nc2cccc3cccc(c23)N1	.	.	.	.	17	.
CC(C)CCOc1ccc(NC(=O)C2OC3OC(C)(C)OC3C3OC(C)(C)OC23)cc1 (stereo not given)	.	.	.	.	.	.
COc1ccc(C(=S)N2CCN(c3ccccc3C)CC2)cc1OC	.	.	.	.	.	.
CCOC(=O)C1=CCN(S(=O)(=O)c2ccccc2C)C1c1ccc(Cl)cc1 (stereo not given)	.	.	/	.	.	.
C[C@H]1[C@H](c2ccccc2)OC(O)([C@H](Cc2ccccc2)NC(=O)OC(C)(C)C)CN1C (stereo not given in full)	/	/	/	.	/	.
C[N+]1(C)[C@H]2CC[C@H]1CC(OC(=O)C(O)c1ccccc1)C2 (stereo not given in full)	/	/	/	.	/	.
CC(C)(C)n1cnc2cc(NC(=O)c3ccccc3)ccc21	.	.	.	.	23	.
O=C(CCCNC(=O)/C(=C/c1ccc(F)cc1)NC(=O)c1ccccc1)OCc1ccccc1	.	.	.	.	.	.
CCOc1ccc(N2C(=O)CC(N3CCN(c4ccc(Cl)cc4)CC3)C2=O)cc1 (stereo not given)	.	.	.	.	22	.
CCOc1ccc2nc(NCCCNS(=O)(=O)c3ccc(C)cc3)c(C#N)cc2c1	32	.	.	/	.	/
COC(=O)c1ccc(N2CCN(C)CC2)c(NC(=O)c2cccnc2)c1	.	.	.	.	.	.

Screening results (PubChem)
